For orientation: IC50 means the concentration that gives 50% inhibition. By solubility is commonly meant the concentration that dissolves in the medium under given conditions. Low readings indicate a poorly soluble substance, high ones a readily soluble substance. The term half-life denotes the time in which the quantity being followed falls by half. Low readings indicate rapid decline, high ones slow decline. As usually defined, the Cmax is the peak of the concentration-time curve. The term Tmax denotes the time at which the peak concentration occurs. In general, AUC(0-inf) refers to total exposure, with the tail of the curve extrapolated.

These results are taken from ChEMBL document CHEMBL2390847, “Synthesis and biological evaluation of novel phosphatidylinositol 3-kinase inhibitors: Solubilized 4-substituted benzimidazole analogs of 2-(difluoromethyl)-1-[4,6-di(4-morpholinyl)-1,3,5-triazin-2-yl]-1H-benzimidazole (ZSTK474)” (Eur J Med Chem, 2013).

Series [1] can be described thus: Cytotoxicity against human NZOV9 cells expressing PI3K p110alpha Y1021C mutant assessed as growth inhibition after 5 days by [3H]-thymidine incorporation assay. The format is functional, cell-based. The gist of the method: (§1)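 NZB5 (medulloblastoma, wild-type p110α) and NZOV9 (ovarian endometrioid adenocarcinoma, Y1021C p110α) cells cultured with drug for 5 days; proliferation by [³H]-thymidine incorporation at end; IC50 as 50% inhibition versus controls, averaged over at least two determinations.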
For orientation: Dividing cells build labelled thymidine or BrdU into new DNA.

A short description of series [2]: Cytotoxicity against human NZB5 cells expressing wild type PI3K p110alpha assessed as growth inhibition after 5 days by [3H]-thymidine incorporation assay. The format is functional, cell-based. The gist of the method: as §1
The target in series [3] is PI3-kinase p110-delta/p85-alpha (Homo sapiens, UniProt O00329). Nature of the series: Inhibition of recombinant PI3K p110delta/p85alpha (unknown origin) using phosphotidylinositol as susbstrate after 1 hr by thin layer paper chromatographic analysis in presence of [gamma-33P]ATP. The format is protein-complex assay.
Sequence of PI3-kinase p110-delta/p85-alpha (P27986 whole entry): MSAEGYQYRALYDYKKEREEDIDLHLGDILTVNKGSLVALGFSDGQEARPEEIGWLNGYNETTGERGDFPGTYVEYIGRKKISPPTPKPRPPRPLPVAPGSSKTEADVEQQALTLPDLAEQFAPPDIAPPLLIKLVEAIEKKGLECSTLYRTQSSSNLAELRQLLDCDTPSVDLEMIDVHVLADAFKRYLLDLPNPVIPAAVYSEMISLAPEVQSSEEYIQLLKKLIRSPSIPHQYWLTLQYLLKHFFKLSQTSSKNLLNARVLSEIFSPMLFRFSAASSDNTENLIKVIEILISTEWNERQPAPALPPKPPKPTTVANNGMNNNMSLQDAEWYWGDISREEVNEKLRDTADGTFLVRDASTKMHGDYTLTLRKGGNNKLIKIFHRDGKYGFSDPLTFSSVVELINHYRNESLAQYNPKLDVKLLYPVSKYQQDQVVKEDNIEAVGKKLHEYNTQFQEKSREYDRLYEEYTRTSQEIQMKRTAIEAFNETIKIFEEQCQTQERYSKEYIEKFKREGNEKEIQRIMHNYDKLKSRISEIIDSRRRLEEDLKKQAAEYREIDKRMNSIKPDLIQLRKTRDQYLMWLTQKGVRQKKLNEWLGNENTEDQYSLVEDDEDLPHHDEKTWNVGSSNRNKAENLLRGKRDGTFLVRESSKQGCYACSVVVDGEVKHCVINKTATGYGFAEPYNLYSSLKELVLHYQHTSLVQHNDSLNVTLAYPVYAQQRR
Sequence of PI3-kinase p110-delta/p85-alpha (O00329 whole entry): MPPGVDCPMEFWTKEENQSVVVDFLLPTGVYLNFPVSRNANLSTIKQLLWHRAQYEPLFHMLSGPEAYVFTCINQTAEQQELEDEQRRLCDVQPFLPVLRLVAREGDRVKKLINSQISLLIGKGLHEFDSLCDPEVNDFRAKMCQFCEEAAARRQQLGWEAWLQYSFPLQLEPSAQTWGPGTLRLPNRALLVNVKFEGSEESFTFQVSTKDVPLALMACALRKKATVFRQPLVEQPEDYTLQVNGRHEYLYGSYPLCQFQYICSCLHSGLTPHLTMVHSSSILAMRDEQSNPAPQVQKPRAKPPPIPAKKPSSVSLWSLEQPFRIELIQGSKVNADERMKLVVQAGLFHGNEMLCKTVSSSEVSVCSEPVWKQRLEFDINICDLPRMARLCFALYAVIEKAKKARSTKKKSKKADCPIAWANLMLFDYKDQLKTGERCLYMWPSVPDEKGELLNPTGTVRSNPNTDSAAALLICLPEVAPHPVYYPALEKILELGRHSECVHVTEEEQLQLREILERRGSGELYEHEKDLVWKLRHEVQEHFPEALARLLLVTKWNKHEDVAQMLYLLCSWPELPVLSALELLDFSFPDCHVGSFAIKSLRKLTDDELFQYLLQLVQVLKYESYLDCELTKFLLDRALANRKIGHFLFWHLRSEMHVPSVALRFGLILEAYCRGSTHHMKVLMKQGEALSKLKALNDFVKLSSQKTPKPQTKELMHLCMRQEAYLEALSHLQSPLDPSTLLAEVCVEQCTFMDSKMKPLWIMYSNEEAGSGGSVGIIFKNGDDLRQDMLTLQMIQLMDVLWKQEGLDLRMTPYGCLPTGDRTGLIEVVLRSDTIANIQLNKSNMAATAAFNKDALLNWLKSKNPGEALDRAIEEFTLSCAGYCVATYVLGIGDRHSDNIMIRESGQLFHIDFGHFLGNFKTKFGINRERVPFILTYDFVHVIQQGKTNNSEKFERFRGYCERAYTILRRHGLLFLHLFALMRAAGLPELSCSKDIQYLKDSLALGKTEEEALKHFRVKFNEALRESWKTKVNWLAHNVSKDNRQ
The target in series [4] is PI3K p110 beta/p85 alpha (Homo sapiens, UniProt P42338). In words: Inhibition of recombinant PI3K p110beta/p85alpha (unknown origin) using phosphotidylinositol as susbstrate after 1 hr by thin layer paper chromatographic analysis in presence of [gamma-33P]ATP. The format is protein-complex assay.
Sequence of PI3K p110 beta/p85 alpha (P27986 whole entry): as the sequence (P27986 whole entry) above
Sequence of PI3K p110 beta/p85 alpha (P42338 whole entry): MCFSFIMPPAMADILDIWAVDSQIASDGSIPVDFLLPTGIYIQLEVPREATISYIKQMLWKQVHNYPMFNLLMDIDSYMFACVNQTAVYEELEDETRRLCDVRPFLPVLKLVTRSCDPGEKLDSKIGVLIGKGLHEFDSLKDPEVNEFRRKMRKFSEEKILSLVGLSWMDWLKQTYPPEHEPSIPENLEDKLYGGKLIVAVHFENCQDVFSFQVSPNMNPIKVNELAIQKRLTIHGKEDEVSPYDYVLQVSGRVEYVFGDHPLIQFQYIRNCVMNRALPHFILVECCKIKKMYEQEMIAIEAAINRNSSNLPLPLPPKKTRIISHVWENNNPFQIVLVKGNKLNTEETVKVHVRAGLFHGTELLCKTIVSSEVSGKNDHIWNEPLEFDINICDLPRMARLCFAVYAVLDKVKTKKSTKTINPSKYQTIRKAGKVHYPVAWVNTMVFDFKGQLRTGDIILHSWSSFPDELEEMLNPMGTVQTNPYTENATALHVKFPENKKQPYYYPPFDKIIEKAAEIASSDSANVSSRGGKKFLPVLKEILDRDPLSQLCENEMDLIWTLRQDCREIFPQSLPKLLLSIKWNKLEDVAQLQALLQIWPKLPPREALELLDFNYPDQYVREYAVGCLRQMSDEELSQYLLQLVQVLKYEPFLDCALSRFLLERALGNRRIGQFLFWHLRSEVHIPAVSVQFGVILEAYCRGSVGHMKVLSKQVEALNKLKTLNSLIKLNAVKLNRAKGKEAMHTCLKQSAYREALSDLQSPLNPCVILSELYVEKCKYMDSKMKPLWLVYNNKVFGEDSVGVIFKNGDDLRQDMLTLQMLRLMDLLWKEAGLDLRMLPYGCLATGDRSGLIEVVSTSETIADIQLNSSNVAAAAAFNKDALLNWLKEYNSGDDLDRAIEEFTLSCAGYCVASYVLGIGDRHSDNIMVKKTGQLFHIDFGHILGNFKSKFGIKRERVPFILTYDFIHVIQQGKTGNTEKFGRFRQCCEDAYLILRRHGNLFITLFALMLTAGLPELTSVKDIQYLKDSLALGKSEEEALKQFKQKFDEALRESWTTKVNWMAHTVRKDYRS
Series [5] addresses PI3-kinase p110-alpha/p85-alpha (Homo sapiens, UniProt P42336). In words: Inhibition of recombinant PI3K p110alpha/p85alpha (unknown origin) using phosphotidylinositol as susbstrate after 1 hr by thin layer paper chromatographic analysis in presence of [gamma-33P]ATP. The format is protein-complex assay.
Series [6] concerns Mus musculus. Nature of the series: Toxicity in rag1-deficient mouse xenografted with human U87MG cells assessed as body weight loss at 40 mg/kg, ip qd after 14 days relative to control. The format is organism-based, U-87MG ATCC. Details: dose 40 mg/kg, route intraperitoneal. To be noted: in vivo, 336 h.
For series [7], the system named is Mus musculus. In words: Toxicity in rag1-deficient mouse xenografted with human U87MG cells assessed as mortality at 40 mg/kg, ip qd after 14 days relative to control. Format: organism-based, U-87MG ATCC. Details: dose 40 mg/kg, route intraperitoneal. Conditions: in vivo, 336 h. The gist of the method:
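Female specific-pathogen-free Rag1−/− mice given 5 × 10⁶ U87MG cells s.c. in PBS on the right flank. Dosing started 3–4 weeks later, once tumors averaged about 8 mm. Drug was given i.p. daily for 14 days at 10 mL/kg as free base, in 10% DMSO, 15% Cremophor EL, 15% EtOH and 60% saline. Bodyweight and tumor volume were recorded every 2–3 days.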
In general terms: Xenograft models place foreign cells or tissue in a host animal.

Series [8] can be described thus: Antitumor activity against human U87MG cells xenografted in rag1-deficient mouse assessed as tumor growth inhibition at 40 mg/kg, ip qd measured after 7 days relative to control. Conditions: U-87 MG, 168 h, read-out: TGI.
The nature of series [9]: Aqueous solubility of the compound in water by HPLC analysis. Format: physicochemical. The gist of the method:
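Solid mixed with water to make 2 mM, sonicated 15 min, centrifuged; supernatant diluted 2-fold, recentrifuged, analysed by C18 HPLC (acetonitrile/45 mM ammonium formate pH 3.5 gradient); peak area compared with DMSO standard.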

Series [10] concerns Mus musculus. Nature of the series: Toxicity in rag1-deficient mouse xenografted with human U87MG cells assessed as body weight loss at 15 mg/kg, ip qd after 14 days relative to control. Format: organism-based, U-87MG ATCC. To be noted: in vivo, 336 h. Details: dose 15 mg/kg, route intraperitoneal.
A short description of series [11]: Antitumor activity against human U87MG cells xenografted in rag1-deficient mouse assessed as tumor growth inhibition at 15 mg/kg, ip qd measured after 7 days relative to control. To be noted: U-87 MG, 168 h, read-out: TGI.
Series [12] concerns Mus musculus. In words: Toxicity in rag1-deficient mouse xenografted with human U87MG cells assessed as body weight loss at 60 mg/kg, ip qd after 14 days relative to control. To be noted: in vivo, 336 h. Format: organism-based, U-87MG ATCC. Details: dose 60 mg/kg, route intraperitoneal.
A short description of series [13]: Half life in C57 mouse at 10 mg/kg, ip. Details: dose 10 mg/kg, route intraperitoneal. The format is ADME, organism-based. To be noted: in vivo. A digest of the protocol:
(§2)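 Male specific pathogen-free age-matched C57 mice; single 10 mg/kg i.p. dose in 10% EtOH; animals culled at multiple time points; blood by cardiac puncture into EDTA, plasma separated by centrifugation, protein precipitated in MeOH.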

Series [14] concerns the target T1, Phosphatidylinositol 4,5-bisphosphate 3-kinase catalytic subunit alpha isoform (Homo sapiens, UniProt P42336, H1047R). In words: Inhibition of PI3K p110alpha H1047R mutant in human HCT116 cells assessed as inhibition of AKT/PKB phosphorylation at Thr308 incubated for 15 mins prior to insulin stimulation measured after 5 mins by immunoblot analysis. Format: cell-based, HCT-116. A general note: Immunoblotting shows a protein as a band on a membrane.

For series [15], the target named is T1, Phosphatidylinositol 4,5-bisphosphate 3-kinase catalytic subunit alpha isoform. In words: Inhibition of PI3K p110alpha H1047R mutant in human HCT116 cells assessed as inhibition of AKT/PKB phosphorylation at Ser473 incubated for 15 mins prior to insulin stimulation measured after 5 mins by immunoblot analysis. The format is cell-based, HCT-116.
The nature of series [16]: Cmax in C57 mouse at 10 mg/kg, ip. The format is ADME, organism-based. Details: dose 10 mg/kg, route intraperitoneal. To be noted: in vivo. The gist of the method:
as §2

A short description of series [17]: Tmax in C57 mouse at 10 mg/kg, ip. To be noted: in vivo. Details: dose 10 mg/kg, route intraperitoneal. The format is ADME, organism-based. The gist of the method:
as §2

A short description of series [18]: AUC (infinity) in C57 mouse at 10 mg/kg, ip. The format is ADME, organism-based. Details: dose 10 mg/kg, route intraperitoneal, time infinity. To be noted: plasma. The gist of the method: as §2
Series [19] relates to Mus musculus. In words: Toxicity in rag1-deficient mouse xenografted with human U87MG cells assessed as mortality without preceding sings of toxicity at 60 mg/kg, ip qd after 14 days relative to control. Format: organism-based, U-87MG ATCC. Details: dose 60 mg/kg, route intraperitoneal. Conditions: in vivo, 336 h.
A short description of series [20]: Antitumor activity against human U87MG cells xenografted in rag1-deficient mouse assessed as tumor growth inhibition at 60 mg/kg, ip qd measured after 7 days relative to control. Conditions: U-87 MG, 168 h, read-out: TGI.

Sequence of PI3-kinase p110-alpha/p85-alpha (P27986 whole entry): as the sequence (P27986 whole entry) above
Sequence of PI3-kinase p110-alpha/p85-alpha (P42336 whole entry): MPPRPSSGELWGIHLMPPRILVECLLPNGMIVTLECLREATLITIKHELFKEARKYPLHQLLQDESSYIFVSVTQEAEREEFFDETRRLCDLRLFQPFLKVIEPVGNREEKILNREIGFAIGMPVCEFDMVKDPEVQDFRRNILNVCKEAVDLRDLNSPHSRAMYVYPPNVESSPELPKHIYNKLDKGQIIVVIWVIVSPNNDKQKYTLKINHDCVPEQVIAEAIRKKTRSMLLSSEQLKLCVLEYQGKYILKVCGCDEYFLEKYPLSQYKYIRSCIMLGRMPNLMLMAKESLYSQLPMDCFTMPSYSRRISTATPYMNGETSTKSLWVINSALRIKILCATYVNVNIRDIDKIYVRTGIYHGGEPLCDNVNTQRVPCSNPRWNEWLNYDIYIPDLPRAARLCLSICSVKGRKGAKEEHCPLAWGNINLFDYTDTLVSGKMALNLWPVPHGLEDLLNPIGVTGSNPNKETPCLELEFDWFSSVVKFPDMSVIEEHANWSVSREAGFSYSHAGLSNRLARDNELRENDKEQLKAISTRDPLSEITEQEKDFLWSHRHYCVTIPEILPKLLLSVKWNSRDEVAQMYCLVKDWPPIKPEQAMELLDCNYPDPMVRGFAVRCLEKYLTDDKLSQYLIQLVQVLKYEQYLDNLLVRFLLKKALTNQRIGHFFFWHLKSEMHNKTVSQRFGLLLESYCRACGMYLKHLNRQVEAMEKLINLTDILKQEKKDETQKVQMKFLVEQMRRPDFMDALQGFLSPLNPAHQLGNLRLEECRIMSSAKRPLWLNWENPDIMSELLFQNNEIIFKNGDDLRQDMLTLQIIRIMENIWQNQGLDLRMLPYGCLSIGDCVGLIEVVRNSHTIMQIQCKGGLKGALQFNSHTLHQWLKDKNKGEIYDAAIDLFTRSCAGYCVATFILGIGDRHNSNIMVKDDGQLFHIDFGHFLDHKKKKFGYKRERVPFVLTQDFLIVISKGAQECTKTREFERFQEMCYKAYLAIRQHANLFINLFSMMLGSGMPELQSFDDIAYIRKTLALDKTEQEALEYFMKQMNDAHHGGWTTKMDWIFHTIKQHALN
T1 sequence (P42336 whole entry H1047R, canonical isoform): as the sequence (P42336 whole entry) above, with H1047R counted along it

Turning to `NCCOc1cccc2c1nc(C(F)F)n2-c1nc(N2CCOCC2)nc(N2CCOCC2)n1`, the IC50 came to 22 nM in series [1]; 52 nM in series [2]; 20 nM in series [3]; 130 nM in [4]; 17 nM in series [5].
The corresponding values for `OCCOc1cccc2c1nc(C(F)F)n2-c1nc(N2CCOCC2)nc(N2CCOCC2)n1` are 60 nM, 60 nM, 2.6 nM, 16 nM and 5.3 nM.
For `NCC(=O)Nc1cccc2c1nc(C(F)F)n2-c1nc(N2CCOCC2)nc(N2CCOCC2)n1`, the half-inhibitory concentration (IC50) in series [1] was determined as 60 nM; in series [2] it was 140 nM; in series [3], 52 nM; in series [4], 740 nM; in series [5] it was 119 nM.
For `NCCC(=O)Nc1cccc2c1nc(C(F)F)n2-c1nc(N2CCOCC2)nc(N2CCOCC2)n1`, in that order: 120 nM, 440 nM, 210 nM, 3010 nM and 855 nM.
For `FC(F)c1nc2c(OCCCN3CCOCC3)cccc2n1-c1nc(N2CCOCC2)nc(N2CCOCC2)n1`, in that order: 30 nM, 60 nM, 18 nM, 76 nM and 29 nM.
For the compound `FC(F)c1nc2c(OCCN3CCOCC3)cccc2n1-c1nc(N2CCOCC2)nc(N2CCOCC2)n1`, the IC50 in [1] worked out at 71 nM; in series [2], 105 nM; in series [3], 53 nM; in series [4] it was 150 nM; in series [5] it was 130 nM.
`FC(F)c1nc2ccccc2n1-c1nc(N2CCOCC2)nc(N2CCOCC2)n1` [ZSTK-474]: the Activity in series [6] is reported as 19%; in series [7], “Toxic”. Moreover, the inhibition in vivo at 40 mg/kg in series [8] stood at 67.6%.
On to `OCCCOc1cccc2c1nc(C(F)F)n2-c1nc(N2CCOCC2)nc(N2CCOCC2)n1`, for which the IC50 in [1] was determined as 18 nM; in [2], 71 nM; in [3] it was 22 nM; in [4] it was 170 nM; in series [5] it was 10 nM.
For `O=C(O)COc1cccc2c1nc(C(F)F)n2-c1nc(N2CCOCC2)nc(N2CCOCC2)n1`, in that order: 3400 nM, 8500 nM, 39 nM, 274 nM and 52 nM.
The corresponding values for `NCCCOc1cccc2c1nc(C(F)F)n2-c1nc(N2CCOCC2)nc(N2CCOCC2)n1` are 9 nM, 32 nM, 28 nM, 75 nM and 28 nM.
For `CN(C)CC(O)COc1cccc2c1nc(C(F)F)n2-c1nc(N2CCOCC2)nc(N2CCOCC2)n1` (stereo not given), in that order: 110 nM, 330 nM, 13 nM, 30 nM and 33 nM.
In the case of `CN(C)CC(=O)Nc1cccc2c1nc(C(F)F)n2-c1nc(N2CCOCC2)nc(N2CCOCC2)n1`, the IC50 in series [1] was determined as 50 nM; in series [2] it was 50 nM; in series [3], 99 nM; in series [4], 1040 nM; in series [5], 379 nM.
Take `OC(COc1cccc2c1nc(C(F)F)n2-c1nc(N2CCOCC2)nc(N2CCOCC2)n1)CN1CCOCC1` (stereo not given): the IC50 worked out at 25 nM in series [1]; 54 nM in series [2]; 5.5 nM in [3]; 53 nM in [4]; 41 nM in [5].
Consider `CN(C)CCCOc1cccc2c1nc(C(F)F)n2-c1nc(N2CCOCC2)nc(N2CCOCC2)n1.Cl`, for which the solubility in series [9] is 25 mg/mL.
As for `Cn1c(=O)n(-c2ccc(C(C)(C)C#N)cc2)c2c3cc(-c4cnc5ccccc5c4)ccc3ncc21` [DACTOLISIB], the Activity in series [10] is reported as 5%. Also, the inhibition in vivo at 15 mg/kg in [11] came to 60.3%.
For `CN(C)CCOc1cccc2c1nc(C(F)F)n2-c1nc(N2CCOCC2)nc(N2CCOCC2)n1`, the IC50 in series [1] was 150 nM; in [2], 450 nM; in [3], 19 nM; in series [4], 105 nM; in series [5] it was 35 nM.
With `CN(C)CCNc1cccc2c1nc(C(F)F)n2-c1nc(N2CCOCC2)nc(N2CCOCC2)n1`, the IC50 amounted to 110 nM in series [1]; 200 nM in [2]; 15 nM in series [3]; 73 nM in series [4]; 174 nM in series [5].
As for `CN(C)CCCOc1cccc2c1nc(C(F)F)n2-c1nc(N2CCOCC2)nc(N2CCOCC2)n1`, the figures for the Activity in series [12] and in [19] were 5% and “Toxic”, respectively. Besides, the half-life in [13] is 93.6 min. For the same compound, the IC50 stood at 74 nM in [14]; 36 nM in [15]; 40 nM in series [1]; 170 nM in [2]; 4.5 nM in [3]; 7.3 nM in [4]. The IC50 in [5] was 11 nM. In [16], this compound yielded a Cmax of 1940 nM. For the same compound, the Tmax in series [17] was 15 min. The AUC(0-inf) in series [18] worked out at 2.59 µM·h. In series [20], the inhibition in vivo at 60 mg/kg turned out to be 56.3%.
On to `OCC(O)COc1cccc2c1nc(C(F)F)n2-c1nc(N2CCOCC2)nc(N2CCOCC2)n1` (stereo not given), for which the IC50 in [1] was 25 nM; in series [2], 26 nM; in series [3], 4.7 nM; in [4], 24 nM; in series [5] it was 12 nM.
The corresponding values for `CN(C)CCC(=O)Nc1cccc2c1nc(C(F)F)n2-c1nc(N2CCOCC2)nc(N2CCOCC2)n1` are 140 nM, 290 nM, 112 nM, 1260 nM and 486 nM.
